Measurements taken from article PMC5546011 (Journal of medicinal chemistry, 2017).
“Also recorded” adds a separate entry of the source. Read-outs that look alike come from different tables or passages of the source.

Legend:
[1] = Rat liver microsomal stability; conditions: rat liver microsomes 0.25 mg/mL, 10 μM compound, no NADPH, 37°C; result in words
[2] = target: human μ-opioid receptor (Homo sapiens, UniProt P35372); assay: Inhibition of forskolin-induced cAMP accumulation, MOR; assay type: cell-based
Chain of human μ-opioid receptor (P35372 whole entry): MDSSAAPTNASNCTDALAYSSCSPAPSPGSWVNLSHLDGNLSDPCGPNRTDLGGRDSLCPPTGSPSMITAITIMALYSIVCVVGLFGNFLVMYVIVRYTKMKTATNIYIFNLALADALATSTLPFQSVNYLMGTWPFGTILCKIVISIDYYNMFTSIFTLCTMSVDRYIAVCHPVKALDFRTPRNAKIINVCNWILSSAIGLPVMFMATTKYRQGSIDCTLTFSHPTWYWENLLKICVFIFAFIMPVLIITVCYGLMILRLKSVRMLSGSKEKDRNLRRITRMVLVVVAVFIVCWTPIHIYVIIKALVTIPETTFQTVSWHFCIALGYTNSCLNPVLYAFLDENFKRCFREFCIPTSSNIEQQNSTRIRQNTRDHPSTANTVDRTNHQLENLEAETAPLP
In short: (§1)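 CHO-K1 HitHunter cells stably expressing human δ- or μ-opioid receptor, kept in F-12 with 10% FBS, 1% penicillin/streptomycin/L-glutamine and 800 μg/mL Geneticin at 37 °C, 5% CO2. cAMP accumulation was normalised to vehicle and forskolin-only controls.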

[3] = target: human δ-opioid receptor (Homo sapiens, UniProt P41143); assay: Inhibition of forskolin-induced cAMP accumulation, DOR; assay type: cell-based
Chain of human δ-opioid receptor (P41143 whole entry): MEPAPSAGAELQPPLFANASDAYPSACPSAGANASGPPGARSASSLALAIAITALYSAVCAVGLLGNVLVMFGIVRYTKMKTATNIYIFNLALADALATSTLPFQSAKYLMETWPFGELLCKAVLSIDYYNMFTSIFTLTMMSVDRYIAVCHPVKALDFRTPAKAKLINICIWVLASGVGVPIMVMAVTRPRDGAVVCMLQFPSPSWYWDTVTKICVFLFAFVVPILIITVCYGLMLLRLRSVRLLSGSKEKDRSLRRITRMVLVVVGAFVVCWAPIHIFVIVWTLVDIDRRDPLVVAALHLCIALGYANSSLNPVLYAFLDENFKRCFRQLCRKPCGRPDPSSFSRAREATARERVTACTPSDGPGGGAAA
In short: as §1

[4] = system: mice; assay: Warm-water tail-withdrawal assay; assay type: in vivo; conditions: 50°C warm-water tail withdrawal, 2 mg/kg i.p.
[5] = system: mice; assay: Intradermal formalin assay; assay type: in vivo
[6] = target: T1, human κ-opioid receptor (Homo sapiens, UniProt P41145); assay: Inhibition of forskolin-induced cAMP accumulation, KOR; assay type: cell-based; conditions: result in words
T1 sequence (P41145 whole entry): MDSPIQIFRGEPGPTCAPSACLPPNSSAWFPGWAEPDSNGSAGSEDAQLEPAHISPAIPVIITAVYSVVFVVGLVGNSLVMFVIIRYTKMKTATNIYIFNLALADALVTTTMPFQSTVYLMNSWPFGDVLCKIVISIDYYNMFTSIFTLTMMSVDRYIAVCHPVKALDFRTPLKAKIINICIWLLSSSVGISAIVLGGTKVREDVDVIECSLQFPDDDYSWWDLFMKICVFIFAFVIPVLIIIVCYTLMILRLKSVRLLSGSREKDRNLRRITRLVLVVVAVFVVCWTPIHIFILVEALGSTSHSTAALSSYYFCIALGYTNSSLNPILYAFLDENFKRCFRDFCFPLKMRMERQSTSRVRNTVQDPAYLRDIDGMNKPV

[7] = target: T1, human κ-opioid receptor; conditions: result in words; cited from earlier work
[8] = 2% intradermal formalin, mice, i.p., vs vehicle/formalin controls
[9] = 2% intradermal formalin, mice, i.p., result in words
[10] = 2% intradermal formalin, mice, vs vehicle/formalin controls, result in words

Row | SMILES | percent remaining at 150 minutes, absence of NADPH [1] | time of significant analgesic effect compared to vehicle (%MPE time course) [4] | time of significant reduction of phase two pain [5, 8] | AUC of phase one (0-15 min) pain [5, 9] | AUC of phase two (15-60 min) pain [5, 9] | footpad edema at 60 min [5, 10] | further results
1 | COc1ccc2c(c1)[C@]13CCCC[C@@H]1[C@H](C2)N(C)CC3 [dextromethorphan, dextromethorphan hydrobomide, reference compound] | not metabolized | – | – | – | – | – | –
2 | COC(=O)[C@@H]1C[C@]2(CCC(=O)O2)C(=O)[C@H]2[C@@]1(C)CC[C@H]1C(=O)O[C@H](c3ccoc3)C[C@]21C [compound 14, Methyl (2S,4aR,6aR,7R,9R,10aS,10bR)-2-(furan-3-yl)-6a,10b-dimethyl-4,5′,10-trioxododecahydro-2H,3′H,4H-spiro[benzo[f]isochromene-9,2′-furan]-7-carboxylate] | less metabolized than 9 | 10 to 30 min | 20 to 45 min | not significantly different from vehicle | reduced phase two pain | significant reduction in edema | EC50 [2]: > 10 µM; EC50 [3]: > 10 µM; time of significant attenuation of phase one pain [5, 8]: 10 min; effect on formalin pain behavior after pre-treatment with nor-BNI ([5]; KOR antagonist nor-BNI 10 mg/kg s.c. 24 hours prior, result in words): prevented
3 | COC(=O)[C@@H]1CCC(=O)[C@H]2[C@@]1(C)CC[C@H]1C(=O)O[C@H](c3ccoc3)C[C@]21C [compound 11, Methyl (2S,4aR,6aR,7R,10aS,10bR)-2-(furan-3-yl)-6a,10b-dimethyl-4,10-dioxododecahydro-2H-benzo[f]isochromene-7-carboxylate] | – | – | – | – | – | – | KOR activity [6]: complete loss of KOR activity; also recorded: completely inactive
4 | COC(=O)[C@@H]1C=C(OC(=O)c2ccccc2)C(=O)[C@H]2[C@@]1(C)CC[C@H]1C(=O)O[C@H](c3ccoc3)C[C@]21C [Kurkinorin] | – | – | – | – | – | – | KOR activity [7]: no KOR activity
5 | COC(=O)[C@@H]1C[C@H](OC(C)=O)C(=O)[C@H]2[C@@]1(C)CC[C@H]1C(=O)O[C@H](c3ccoc3)C[C@]21C [compound 9, salvinorin A, reference compound] | – | 5 to 30 min | 20 to 50 min | significant reduction | significant reduction | significant reduction in edema | –
